Test results taken from ChEMBL document CHEMBL1770123, “SPF32629A and SPF32629B: enantioselective synthesis, determination of absolute configuration, cytotoxicity and antibacterial evaluation” (Eur J Med Chem, 2011).
≈ marks a conversion by molar mass, not a printed value. Calls of active or inactive are those of the source. The calls are words filed in the database; no cut-off is given here.

Key:
Staphylococcus aureus [1] = experiment: Antimicrobial activity against methicillin-resistant Staphylococcus aureus strain 1 TB3G after 24 hrs by microdilution method; assay type: functional
Method in brief: (§1)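 Growth was judged by turbidity. The MIC was taken as the lowest concentration giving the lowest growth.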

Bacillus subtilis [2] = experiment: Antimicrobial activity against Bacillus subtilis after 24 hrs by microdilution method; assay type: functional
Method in brief: (§2)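 Growth was judged by turbidity, and the MIC was taken as the minimum concentration giving the lowest growth. Amikacin served as reference.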

Staphylococcus aureus [3] = experiment: Antimicrobial activity against methicillin-resistant Staphylococcus aureus strain 2 TB4G after 24 hrs by microdilution method; assay type: functional; method in brief: as §1
Listeria monocytogenes [4] = experiment: Antimicrobial activity against Listeria monocytogenes after 24 hrs by microdilution method; assay type: functional; method in brief: as §2
Listeria monocytogenes [5] = experiment: Antimicrobial activity against Listeria monocytogenes at 100 ug/disc after 24 hrs by disc diffusion method; assay type: functional; details: read-out: DIZ
Escherichia coli [6] = experiment: Antimicrobial activity against Escherichia coli at 100 ug/disc after 24 hrs by disc diffusion method; assay type: functional; details: read-out: DIZ
Staphylococcus aureus [7] = experiment: Antimicrobial activity against Staphylococcus aureus at 100 ug/disc after 24 hrs by disc diffusion method; assay type: functional; details: read-out: DIZ
Klebsiella pneumoniae [8] = experiment: Antimicrobial activity against Klebsiella pneumoniae at 100 ug/disc after 24 hrs by disc diffusion method; assay type: functional; details: read-out: DIZ
Staphylococcus aureus [9] = experiment: Antimicrobial activity against Staphylococcus aureus after 24 hrs by microdilution method; assay type: functional; method in brief: as §2
Escherichia coli [10] = experiment: Antimicrobial activity against Escherichia coli after 24 hrs by microdilution method; assay type: functional; method in brief: as §2
[11] = system: Staphylococcus epidermidis; experiment: Antimicrobial activity against Staphylococcus epidermidis at 100 ug/disc after 24 hrs by disc diffusion method; assay type: functional; details: read-out: DIZ
Bacillus subtilis [12] = experiment: Antimicrobial activity against Bacillus subtilis at 100 ug/disc after 24 hrs by disc diffusion method; assay type: functional; details: read-out: DIZ
[13] = system: Staphylococcus epidermidis; experiment: Antimicrobial activity against Staphylococcus epidermidis after 24 hrs by microdilution method; assay type: functional; method in brief: as §2
Salmonella typhimurium [14] = experiment: Antimicrobial activity against Salmonella Typhimurium after 24 hrs by microdilution method; assay type: functional, Salmonella enterica subsp. enterica serovar Typhimurium; details: Salmonella enterica; method in brief: as §2
Klebsiella pneumoniae [15] = experiment: Antimicrobial activity against Klebsiella pneumoniae after 24 hrs by microdilution method; assay type: functional; method in brief: as §2
Staphylococcus aureus [16] = experiment: Antimicrobial activity against methicillin-resistant Staphylococcus aureus strain 1 TB3G at 100 ug/disc after 24 hrs by disc diffusion method; assay type: functional; details: read-out: DIZ
Staphylococcus aureus [17] = experiment: Antimicrobial activity against methicillin-resistant Staphylococcus aureus strain 4 TB5G at 100 ug/disc after 24 hrs by disc diffusion method; assay type: functional, organism-based
Salmonella typhimurium [18] = experiment: Antimicrobial activity against Salmonella Typhimurium at 100 ug/disc after 24 hrs by disc diffusion method; assay type: functional, Salmonella enterica subsp. enterica serovar Typhimurium; details: Salmonella enterica, read-out: DIZ
Staphylococcus aureus [19] = experiment: Antimicrobial activity against methicillin-resistant Staphylococcus aureus strain 4 TB5G after 24 hrs by microdilution method; assay type: functional; method in brief: as §1
Staphylococcus aureus [20] = experiment: Antimicrobial activity against methicillin-resistant Staphylococcus aureus strain 2 TB4G at 100 ug/disc after 24 hrs by disc diffusion method; assay type: functional; details: read-out: DIZ

`NCC[C@H](O)C(=O)N[C@@H]1C[C@H](N)[C@@H](O[C@H]2O[C@H](CN)[C@@H](O)[C@H](O)[C@H]2O)[C@H](O)[C@H]1O[C@H]1O[C@H](CO)[C@@H](O)[C@H](N)[C@H]1O` [AMIKACIN] was tested, and the MIC (Staphylococcus aureus [1]) was > 100 µg/mL, the MIC (Bacillus subtilis [2]) was 6 µg/mL (≈ 10.2 µM) and the MIC (Staphylococcus aureus [3]) was > 100 µg/mL. The MIC (Listeria monocytogenes [4]) was 6 µg/mL (≈ 10.2 µM), the zone of inhibition at 100 µg/disc (Listeria monocytogenes [5]) was 20 mm and the zone of inhibition at 100 µg/disc (Escherichia coli [6]) was 22 mm. It also gave a zone of inhibition at 100 µg/disc (Staphylococcus aureus [7]) of 20 mm, a zone of inhibition at 100 µg/disc (Klebsiella pneumoniae [8]) of 21 mm and an MIC (Staphylococcus aureus [9]) of 50 µg/mL (≈ 85.4 µM). The MIC (Escherichia coli [10]) was 6 µg/mL (≈ 10.2 µM), the zone of inhibition at 100 µg/disc [11] was 22 mm and the zone of inhibition at 100 µg/disc (Bacillus subtilis [12]) was 21 mm. It also gave an MIC [13] of 12 µg/mL (≈ 20.5 µM), an MIC (Salmonella typhimurium [14]) of 12 µg/mL (≈ 20.5 µM) and an MIC (Klebsiella pneumoniae [15]) of 6 µg/mL (≈ 10.2 µM). The zone of inhibition at 100 µg/disc (Staphylococcus aureus [16]) was 17 mm, the “diameter of the inhibition zone (DIZ)” value (Staphylococcus aureus [17]) was “inactive” and the zone of inhibition at 100 µg/disc (Salmonella typhimurium [18]) was 19 mm. For the same compound, the MIC (Staphylococcus aureus [19]) was > 100 µg/mL and the zone of inhibition at 100 µg/disc (Staphylococcus aureus [20]) was 19 mm.
